Measured values from ChEMBL document CHEMBL1949585, “Design, synthesis and evaluation of telomerase inhibitory, hTERT repressing, and anti-proliferation activities of symmetrical 1,8-disubstituted amidoanthraquinones” (Eur J Med Chem, 2012).
Calls of active or inactive are those of the source. The rule behind the calls is not given here.

Columns and labels:
[1] = Cytotoxicity against human H1299 cells assessed as cell growth at 1 uM after 48 hrs by MTT assay; type: functional; conditions: NCI-H1299, 48 h, read-out: Activity
Summary of the method: (§1)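 H1299 non-small lung cancer cells were grown in RPMI 1640 with 10% FBS and penicillin/streptomycin at 37 °C in 5% CO2. About 2×10³ cells were seeded per well and held 24 h, then washed with PBS and given fresh medium. Compound, freshly dissolved in DMSO and diluted in complete medium, was added for 48 h. MTT was read at 550 nm after SDS/DMF lysis at 37 °C for 16 h. Values are from three experiments, untreated = 100%, ±SD.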

[2] = Cytotoxicity against human H1299 cells assessed as cell growth at 10 uM after 48 hrs by MTT assay; type: functional; conditions: NCI-H1299, 48 h, read-out: Activity; summary of the method: as §1
[3] = Cytotoxicity against human H1299 cells assessed as cell growth at 100 uM after 48 hrs by MTT assay; type: functional; conditions: NCI-H1299, 48 h, read-out: Activity; summary of the method: as §1
[4] = Inhibition of human TERT expression in H1299 cells at 1 uM after 24 hrs by secreted alkaline phosphatase reporter gene assay relative to control; values are per cent of control; conditions: NCI-H1299
[5] = Inhibition of human TERT expression in H1299 cells at 10 uM after 24 hrs by secreted alkaline phosphatase reporter gene assay relative to control; values are per cent of control; conditions: NCI-H1299
[6] = Inhibition of human TERT expression in H1299 cells at 100 uM after 24 hrs by secreted alkaline phosphatase reporter gene assay relative to control; values are per cent of control; conditions: NCI-H1299
H1299 [7] = experiment: Inhibition of human telomerase in H1299 cell lysate at 10 uM by PCR-based telomeric repeat amplification protocol assay; type: cell-free
Summary of the method: (§2)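 TRAP assay on telomerase-active H1299 cell extracts, with RNase A-treated extract as the negative control. Compound was preincubated with extract for 5 min at room temperature before the telomerase extension and PCR amplification. The initial screen used 10 µM, and IC50 came from a dose series.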

[8] = (§3) Inhibition of human telomerase in H1299 cell lysate compound incubated for 5 mins prior to telomerase extension by PCR-based telomeric repeat amplification protocol assay; type: cell-free; summary of the method: as §2
H1299 [9] = experiment: as §3; type: cell-free; summary of the method: as §2
H1299 [10] = experiment: Inhibition of human telomerase in H1299 cell lysate compound incubated post-telomerase extension by PCR-based telomeric repeat amplification protocol assay; type: cell-free
Summary of the method: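 Modified TRAP assay (TRAP-M) to test for interference with Taq polymerase. Compound was added to H1299 extract reactions right after the telomerase extension step and before PCR amplification.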

| IC50 [8] [µM] | Structure (SMILES) | growth at 1 µM [1] [%] | growth at 10 µM [2] [%] | growth at 100 µM [3] [%] | level, % of control [4] [%] | level, % of control [5] [%] | level, % of control [6] [%] | inhibition (H1299 [7]) | inhibition (H1299 [9]) | inhibition (H1299 [10]) |
| --- | --- | --- | --- | --- | --- | --- | --- | --- | --- | --- |
|  | COc1cccc2c1C(=O)c1c(O)c3c(c(O)c1C2=O)C[C@@](O)(C(=O)CO)C[C@@H]3O[C@H]1C[C@H](N)[C@H](O)[C@H](C)O1 [DOXORUBICIN] | 17 | 0 | 0 | 33 | 13 | 5 |  |  |  |
|  | O=C(CNCc1cccc(C(F)(F)F)c1)Nc1cccc2c1C(=O)c1c(NC(=O)CNCc3cccc(C(F)(F)F)c3)cccc1C2=O | 97 | 93 | 93 | 75 | 84 | 33 |  |  |  |
|  | CN(C)CCC(=O)Nc1cccc2c1C(=O)c1c(NC(=O)CCN(C)C)cccc1C2=O | 93 | 24 | 11 | 87 | 20 | 0 |  |  |  |
|  | COC(=O)[C@@H]1CCCN1CC(=O)Nc1cccc2c1C(=O)c1c(NC(=O)CN3CCC[C@H]3C(=O)OC)cccc1C2=O | 88 | 104 | 93 | 87 | 59 | 8 |  |  |  |
|  | COC(=O)[C@H](CC(C)C)NCC(=O)Nc1cccc2c1C(=O)c1c(NC(=O)CN[C@@H](CC(C)C)C(=O)OC)cccc1C2=O | 112 | 102 | 96 | 101 | 101 | 88 |  |  |  |
|  | COC(=O)[C@H](NCC(=O)Nc1cccc2c1C(=O)c1c(NC(=O)CN[C@@H](C(=O)OC)C(C)C)cccc1C2=O)C(C)C | 88 | 80 | 58 | 91 | 95 | 45 |  |  |  |
|  | COC(=O)[C@H](CCSC)NCC(=O)Nc1cccc2c1C(=O)c1c(NC(=O)CN[C@@H](CCSC)C(=O)OC)cccc1C2=O | 99 | 78 | 60 | 105 | 94 | 24 |  |  |  |
|  | CC(C)NCC(=O)Nc1cccc2c1C(=O)c1c(NC(=O)CNC(C)C)cccc1C2=O | 89 | 86 | 14 | 103 | 101 | 35 |  |  |  |
|  | CCCN(C)CC(=O)Nc1cccc2c1C(=O)c1c(NC(=O)CN(C)CCC)cccc1C2=O | 108 | 108 | 97 | 85 | 87 | 45 |  |  |  |
| 6 | CN(C)CCCCNCCC(=O)Nc1cccc2c1C(=O)c1c(NC(=O)CCNCCCCN(C)C)cccc1C2=O | 98 | 74 | 7 | 121 | 97 | 4 | Active | Dose-dependent effect | Dose-dependent effect |
|  | O=C1c2c(O)ccc(O)c2C(=O)c2c(NCCNCCO)ccc(NCCNCCO)c21 [MITOXANTRONE] | 23 | 0 | 0 | 20 | 9 | 7 |  |  |  |
|  | CCN(C)CCC(=O)Nc1cccc2c1C(=O)c1c(NC(=O)CCN(C)CC)cccc1C2=O | 96 | 23 | 12 | 110 | 19 | 0 |  |  |  |
|  | CCN(CC)CCC(=O)Nc1cccc2c1C(=O)c1c(NC(=O)CCN(CC)CC)cccc1C2=O | 97 | 30 | 4 | 99 | 35 | 0 |  |  |  |
|  | CCCN(CCC)CCC(=O)Nc1cccc2c1C(=O)c1c(NC(=O)CCN(CCC)CCC)cccc1C2=O | 94 | 99 | 22 | 100 | 100 | 4 |  |  |  |
|  | O=C(CCNCc1cc(F)cc(F)c1)Nc1cccc2c1C(=O)c1c(NC(=O)CCNCc3cc(F)cc(F)c3)cccc1C2=O | 93 | 87 | 6 | 98 | 100 | 3 |  |  |  |
|  | COC(=O)CN(C)CC(=O)Nc1cccc2c1C(=O)c1c(NC(=O)CN(C)CC(=O)OC)cccc1C2=O | 71 | 88 | 46 | 106 | 95 | 73 |  |  |  |
|  | CC(C)CNCCC(=O)Nc1cccc2c1C(=O)c1c(NC(=O)CCNCC(C)C)cccc1C2=O | 73 | 4 | 0 | 96 | 29 | 0 |  |  |  |
|  | CC(C)CNCC(=O)Nc1cccc2c1C(=O)c1c(NC(=O)CNCC(C)C)cccc1C2=O | 53 | 44 | 28 | 110 | 86 | 77 |  |  |  |
|  | CN(C)CC(=O)Nc1cccc2c1C(=O)c1c(NC(=O)CN(C)C)cccc1C2=O | 72 | 61 | 57 | 93 | 96 | 84 |  |  |  |
|  | CNCCC(=O)Nc1cccc2c1C(=O)c1c(NC(=O)CCNC)cccc1C2=O | 117 | 107 | 33 | 101 | 97 | 22 |  |  |  |
|  | COC(=O)[C@@H](NCC(=O)Nc1cccc2c1C(=O)c1c(NC(=O)CN[C@H](C(=O)OC)C(C)C)cccc1C2=O)C(C)C | 99 | 90 | 86 | 100 | 49 | 0 |  |  |  |
|  | CN(C)CCCNCCC(=O)Nc1cccc2c1C(=O)c1c(NC(=O)CCNCCCN(C)C)cccc1C2=O | 122 | 105 | 21 | 95 | 95 | 20 |  |  |  |
|  | COC(=O)[C@H](C)NCC(=O)Nc1cccc2c1C(=O)c1c(NC(=O)CN[C@@H](C)C(=O)OC)cccc1C2=O | 98 | 104 | 96 | 99 | 93 | 67 |  |  |  |
|  | COC(=O)[C@@H](C)NCC(=O)Nc1cccc2c1C(=O)c1c(NC(=O)CN[C@H](C)C(=O)OC)cccc1C2=O | 56 | 50 | 10 | 83 | 74 | 66 |  |  |  |
|  | CCN(C)CC(=O)Nc1cccc2c1C(=O)c1c(NC(=O)CN(C)CC)cccc1C2=O | 100 | 101 | 73 | 102 | 95 | 20 |  |  |  |
|  | CCCN(CCC)CC(=O)Nc1cccc2c1C(=O)c1c(NC(=O)CN(CCC)CCC)cccc1C2=O | 90 | 76 | 66 | 105 | 101 | 94 |  |  |  |
|  | COC(=O)[C@H](COC(C)(C)C)NCC(=O)Nc1cccc2c1C(=O)c1c(NC(=O)CN[C@@H](COC(C)(C)C)C(=O)OC)cccc1C2=O | 127 | 128 | 91 | 98 | 94 | 98 |  |  |  |
|  | COC(=O)[C@@H](NCC(=O)Nc1cccc2c1C(=O)c1c(NC(=O)CN[C@H](C(=O)OC)c3ccccc3)cccc1C2=O)c1ccccc1 | 77 | 59 | 18 | 97 | 74 | 42 |  |  |  |
|  | CCNCC(=O)Nc1cccc2c1C(=O)c1c(NC(=O)CNCC)cccc1C2=O | 106 | 87 | 17 | 103 | 92 | 2 |  |  |  |
|  | CC(C)(C)OC(=O)NCCNCCC(=O)Nc1cccc2c1C(=O)c1c(NC(=O)CCNCCNC(=O)OC(C)(C)C)cccc1C2=O | 82 | 78 | 11 | 100 | 84 | 33 |  |  |  |
